Reference: ChEMBL document CHEMBL5724801, “EUbOPEN Chemogenomics Library - Multiplex” (2024)
Several values for one entry are separate records, joined by “and”; a condition that tells them apart may be missing. Equal entries are not always repeated.

tested on: HEK-293T; assay: Multiplex assay against HEK293T; type: toxicity, cell-based; conditions: human, 12 h, 1 µM, compound concentration 1 uM
Method in brief: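 Live cells were stained at seeding with Hoechst33342, BioTracker Green Microtubule Cytoskeleton Dye, MitoTracker Red and Annexin V Alexa Fluor 680. Following compound addition, they were imaged on a CQ1 microscope at 37°C and 5% CO2 and gated by CellPathfinder machine learning into Hoechst high-intensity objects or normal cells, with normal cells split into healthy, pyknosed or fragmented nuclei and pyknosed cells into mitotic or apoptotic. Tubulin, mitochondrial-mass and membrane-permeability phenotypes are per cents of healthy-nucleus cells.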

Row | SMILES | Population Apoptotic (%) | Population Fragmented Nuclei (%) | Population Healthy Nuclei (%) | Population Hoechst High Intensity Objects (%) | Population Membrane Permeable-Phenotype (%) | Population Mitochondria Different-Phenotype (%) | Population Mitotic Cells (%) | Population Normal (%) | Population Pyknosed Nuclei (%) | Population Tubulin-Different-Phenotype (%)
1 | CC1(COc2ccc3c(c2)ncn3-c2ccc3cccc(N4CCC(N)CC4)c3n2)COC1 [CRENOLANIB] | 58% and 34% | 14% and 10% | 79% and 80% | 3% and 6% | 2% and 1% | 23% and 51% | 41% and 65% | 96% and 93% | 6% and 8% | 46% and 51%
2 | Cc1c(-c2cc(-c3ccccc3Cl)no2)cnn1C1CCNCC1.Cl | 10.39% and 11.29% | 3.59% and 2.19% |  | 0.28% and 0% | 0% | 33.33% and 20% | 89.61% and 88.71% | 99.72% and 100% | 42.54% and 90.51% | 9.74% and 20%
3 | NC1=NC(=O)/C(=C2\CCNC(=O)c3[nH]c4ccccc4c32)N1 | 13.33% and 11.21% | 2.11% and 2.19% |  | 0.52% and 0% | 0.85% and 3.7% |  | 86.67% and 88.79% | 99.48% and 100% | 35.62% and 78.1% | 
4 | Cc1cccc(NC(=O)CN2CCC(c3ccccn3)CC2)c1.Cl.Cl | 34% and 46% | 7% and 5% | 76% and 82% | 5% and 3% | 0% | 54% | 65% and 53% | 94% and 96% | 15% and 11% | 33% and 22%

same assay, conditions: human, 12 h, 1 µM, compound concentration 1 uM

Row | SMILES | Total Cell Count
5 | CC1(COc2ccc3c(c2)ncn3-c2ccc3cccc(N4CCC(N)CC4)c3n2)COC1 [CRENOLANIB] | 412 and 332
6 | Cc1c(-c2cc(-c3ccccc3Cl)no2)cnn1C1CCNCC1.Cl | 363 and 137
7 | NC1=NC(=O)/C(=C2\CCNC(=O)c3[nH]c4ccccc4c32)N1 | 381 and 137
8 | Cc1cccc(NC(=O)CN2CCC(c3ccccn3)CC2)c1.Cl.Cl | 348 and 277

same assay, conditions: human, 12 h, 10 µM, compound concentration 10 uM

Row | SMILES | Population Apoptotic (%) | Population Fragmented Nuclei (%) | Population Healthy Nuclei (%) | Population Hoechst High Intensity Objects (%) | Population Membrane Permeable-Phenotype (%) | Population Mitochondria Different-Phenotype (%) | Population Mitotic Cells (%) | Population Normal (%) | Population Pyknosed Nuclei (%) | Population Tubulin-Different-Phenotype (%)
9 | CC1(COc2ccc3c(c2)ncn3-c2ccc3cccc(N4CCC(N)CC4)c3n2)COC1 [CRENOLANIB] | 69% and 55% | 67% and 64% | 13% and 17% | 67% and 69% | 0% | 84% and 90% | 30% and 45% | 32% and 30% | 18% and 17% | 68% and 50%
10 | Cc1c(-c2cc(-c3ccccc3Cl)no2)cnn1C1CCNCC1.Cl | 15.64% and 14.06% | 1.78% and 2.96% |  | 0.44% and 0% | 2.38% and 0% | 42.86% and 33.33% | 84.36% and 85.94% | 99.56% and 100% | 79.56% and 94.81% | 78.57% and 100%
11 | NC1=NC(=O)/C(=C2\CCNC(=O)c3[nH]c4ccccc4c32)N1 | 8.93% and 12.5% | 2.8% and 2.1% |  | 0% | 1% and 0% | 33.83% and 15% | 91.07% and 87.5% | 100% | 34.78% and 83.92% | 
12 | Cc1cccc(NC(=O)CN2CCC(c3ccccn3)CC2)c1.Cl.Cl | 61% and 43% | 6% and 10% | 71% and 70% | 9% and 14% | 0% | 63% and 79% | 38% and 56% | 90% and 85% | 21% and 18% | 50% and 35%

same assay, conditions: human, 12 h, 10 µM, compound concentration 10 uM

Row | SMILES | Total Cell Count
13 | CC1(COc2ccc3c(c2)ncn3-c2ccc3cccc(N4CCC(N)CC4)c3n2)COC1 [CRENOLANIB] | 423 and 376
14 | Cc1c(-c2cc(-c3ccccc3Cl)no2)cnn1C1CCNCC1.Cl | 226 and 135
15 | NC1=NC(=O)/C(=C2\CCNC(=O)c3[nH]c4ccccc4c32)N1 | 322 and 143
16 | Cc1cccc(NC(=O)CN2CCC(c3ccccn3)CC2)c1.Cl.Cl | 291 and 273

same assay, conditions: human, 24 h, 1 µM, compound concentration 1 uM

Row | SMILES | Population Apoptotic (%) | Population Fragmented Nuclei (%) | Population Healthy Nuclei (%) | Population Hoechst High Intensity Objects (%) | Population Membrane Permeable-Phenotype (%) | Population Mitochondria Different-Phenotype (%) | Population Mitotic Cells (%) | Population Normal (%) | Population Pyknosed Nuclei (%) | Population Tubulin-Different-Phenotype (%)
17 | CC1(COc2ccc3c(c2)ncn3-c2ccc3cccc(N4CCC(N)CC4)c3n2)COC1 [CRENOLANIB] | 29% and 45% | 20% and 15% | 66% and 73% | 2% and 6% | 2% and 1% | 22% and 33% | 70% and 54% | 97% and 93% | 12% and 11% | 23% and 35%
18 | Cc1c(-c2cc(-c3ccccc3Cl)no2)cnn1C1CCNCC1.Cl | 16.36% and 12.04% | 2.54% and 2.07% | 62.58% and 23.45% | 0.21% and 0.68% | 1.35% and 0% | 20.61% and 26.47% | 83.64% and 87.96% | 99.79% and 99.32% | 34.88% and 74.48% | 23.31% and 17.65%
19 | NC1=NC(=O)/C(=C2\CCNC(=O)c3[nH]c4ccccc4c32)N1 | 12% and 13.98% | 1.99% and 1.92% | 77.28% and 38.46% | 0% | 0.86% and 3.33% | 12.45% and 11.67% | 88% and 86.02% | 100% | 20.73% and 59.62% | 11.37% and 1.67%
20 | Cc1cccc(NC(=O)CN2CCC(c3ccccn3)CC2)c1.Cl.Cl | 32% and 45% | 8% and 10% | 81% and 79% | 3% and 4% | 0% | 30% and 44% | 67% and 54% | 96% and 95% | 9% and 10% | 22% and 18%

same assay, conditions: human, 24 h, 1 µM, compound concentration 1 uM

Row | SMILES | Total Cell Count
21 | CC1(COc2ccc3c(c2)ncn3-c2ccc3cccc(N4CCC(N)CC4)c3n2)COC1 [CRENOLANIB] | 547 and 415
22 | Cc1cccc(NC(=O)CN2CCC(c3ccccn3)CC2)c1.Cl.Cl | 451 and 339

same assay, conditions: human, 24 h, 10 µM, compound concentration 10 uM

Row | SMILES | Population Apoptotic (%) | Population Fragmented Nuclei (%) | Population Healthy Nuclei (%) | Population Hoechst High Intensity Objects (%) | Population Membrane Permeable-Phenotype (%) | Population Mitochondria Different-Phenotype (%) | Population Mitotic Cells (%) | Population Normal (%) | Population Pyknosed Nuclei (%) | Population Tubulin-Different-Phenotype (%)
23 | CC1(COc2ccc3c(c2)ncn3-c2ccc3cccc(N4CCC(N)CC4)c3n2)COC1 [CRENOLANIB] | 72% | 60% and 69% | 16% and 15% | 56% and 63% | 0% | 89% and 94% | 27% | 43% and 36% | 23% and 14% | 92% and 73%
24 | Cc1c(-c2cc(-c3ccccc3Cl)no2)cnn1C1CCNCC1.Cl | 46.71% and 55.88% | 1.42% and 2.05% |  | 1.85% and 0.68% | 0% and 14.29% | 78.57% and 57.14% | 53.29% and 44.12% | 98.15% and 99.32% | 78.77% and 93.15% | 92.86% and 85.71%
25 | NC1=NC(=O)/C(=C2\CCNC(=O)c3[nH]c4ccccc4c32)N1 | 14.91% and 16% | 1.32% and 5.13% | 73.68% and 30.77% | 0% | 0.89% and 6.25% | 13.69% and 18.75% | 85.09% and 84% | 100% | 25% and 64.1% | 10.42% and 4.17%
26 | Cc1cccc(NC(=O)CN2CCC(c3ccccn3)CC2)c1.Cl.Cl | 59% and 50% | 8% and 11% | 74% and 75% | 7% | 0% | 60% and 64% | 40% and 50% | 92% | 17% and 13% | 38% and 26%

same assay, conditions: human, 24 h, 10 µM, compound concentration 10 uM

Row | SMILES | Total Cell Count
27 | CC1(COc2ccc3c(c2)ncn3-c2ccc3cccc(N4CCC(N)CC4)c3n2)COC1 [CRENOLANIB] | 394 and 334
28 | Cc1c(-c2cc(-c3ccccc3Cl)no2)cnn1C1CCNCC1.Cl | 216 and 147
29 | NC1=NC(=O)/C(=C2\CCNC(=O)c3[nH]c4ccccc4c32)N1 | 456 and 156
30 | Cc1cccc(NC(=O)CN2CCC(c3ccccn3)CC2)c1.Cl.Cl | 350 and 348

same assay, conditions: human, 48 h, 1 µM, compound concentration 1 uM

Row | SMILES | Population Apoptotic (%) | Population Fragmented Nuclei (%) | Population Healthy Nuclei (%) | Population Hoechst High Intensity Objects (%) | Population Membrane Permeable-Phenotype (%) | Population Mitochondria Different-Phenotype (%) | Population Mitotic Cells (%) | Population Normal (%) | Population Pyknosed Nuclei (%) | Population Tubulin-Different-Phenotype (%)
31 | CC1(COc2ccc3c(c2)ncn3-c2ccc3cccc(N4CCC(N)CC4)c3n2)COC1 [CRENOLANIB] | 29% and 47% | 19% and 23% | 72% and 70% | 1% | 1% | 17% and 21% | 70% and 52% | 98% | 7% and 6% | 10% and 14%
32 | Cc1c(-c2cc(-c3ccccc3Cl)no2)cnn1C1CCNCC1.Cl | 12.5% and 24.62% | 3.19% and 2.61% | 82.92% and 54.9% | 0% and 1.29% | 4.07% and 0% | 28.52% and 35.71% | 87.5% and 75.38% | 100% and 98.71% |  | 
33 | NC1=NC(=O)/C(=C2\CCNC(=O)c3[nH]c4ccccc4c32)N1 | 9.77% and 15.52% | 3.77% and 1.5% | 86.2% and 69.5% | 0.08% and 0% | 3.85% and 3.6% | 10.94% and 10.79% | 90.23% and 84.48% | 99.92% and 100% | 10.03% and 29% | 
34 | Cc1cccc(NC(=O)CN2CCC(c3ccccn3)CC2)c1.Cl.Cl | 30% and 46% | 13% and 8% | 76% and 83% | 2% and 4% | 0% | 25% and 24% | 69% and 53% | 97% and 95% | 9% and 8% | 21% and 13%

same assay, conditions: human, 48 h, 1 µM, compound concentration 1 uM

Row | SMILES | Total Cell Count
35 | CC1(COc2ccc3c(c2)ncn3-c2ccc3cccc(N4CCC(N)CC4)c3n2)COC1 [CRENOLANIB] | 844 and 639
36 | Cc1cccc(NC(=O)CN2CCC(c3ccccn3)CC2)c1.Cl.Cl | 688 and 524

same assay, conditions: human, 48 h, 10 µM, compound concentration 10 uM

Row | SMILES | Population Apoptotic (%) | Population Fragmented Nuclei (%) | Population Healthy Nuclei (%) | Population Hoechst High Intensity Objects (%) | Population Membrane Permeable-Phenotype (%) | Population Mitochondria Different-Phenotype (%) | Population Mitotic Cells (%) | Population Normal (%) | Population Pyknosed Nuclei (%) | Population Tubulin-Different-Phenotype (%)
37 | CC1(COc2ccc3c(c2)ncn3-c2ccc3cccc(N4CCC(N)CC4)c3n2)COC1 [CRENOLANIB] | 86% and 84% | 51% and 47% | 17% and 22% | 41% and 49% | 0% | 97% and 96% | 13% and 15% | 59% and 50% | 30% | 95% and 96%
38 | Cc1c(-c2cc(-c3ccccc3Cl)no2)cnn1C1CCNCC1.Cl | 59.7% and 87.84% | 1.25% and 4.94% |  | 2.44% and 0% | 0.97% and 0% | 87.38% and 100% |  | 97.56% and 100% | 55.83% and 91.36% | 73.79% and 100%
39 | NC1=NC(=O)/C(=C2\CCNC(=O)c3[nH]c4ccccc4c32)N1 | 6.19% and 12.05% | 2.47% and 2.35% | 85.57% and 58.69% | 0.25% and 0.93% | 2.16% and 0.8% | 22.48% and 16.8% | 93.81% and 87.95% | 99.75% and 99.07% |  | 
40 | Cc1cccc(NC(=O)CN2CCC(c3ccccn3)CC2)c1.Cl.Cl | 46% and 48% | 13% and 16% | 75% and 76% | 4% and 2% | 0% | 45% and 37% | 53% and 51% | 95% and 97% | 10% and 7% | 26% and 20%

same assay, conditions: human, 48 h, 10 µM, compound concentration 10 uM

Row | SMILES | Total Cell Count
41 | CC1(COc2ccc3c(c2)ncn3-c2ccc3cccc(N4CCC(N)CC4)c3n2)COC1 [CRENOLANIB] | 400 and 298
42 | Cc1c(-c2cc(-c3ccccc3Cl)no2)cnn1C1CCNCC1.Cl | 246 and 162
43 | Cc1cccc(NC(=O)CN2CCC(c3ccccn3)CC2)c1.Cl.Cl | 515 and 544
